Data reported in ChEMBL document CHEMBL1135505, “Synthesis and pharmacology of benzoxazines as highly selective antagonists at M(4) muscarinic receptors” (J Med Chem, 2002).

How the values were obtained:
Format in all cases: cell-based
[1] = biological target: T1, Muscarinic acetylcholine receptor M2 (Homo sapiens, UniProt P08172); experiment: Inhibition of [3H]-NMS binding to human muscarinic acetylcholine receptor M2 in transfected CHO cells.
T1 sequence (P08172 whole entry): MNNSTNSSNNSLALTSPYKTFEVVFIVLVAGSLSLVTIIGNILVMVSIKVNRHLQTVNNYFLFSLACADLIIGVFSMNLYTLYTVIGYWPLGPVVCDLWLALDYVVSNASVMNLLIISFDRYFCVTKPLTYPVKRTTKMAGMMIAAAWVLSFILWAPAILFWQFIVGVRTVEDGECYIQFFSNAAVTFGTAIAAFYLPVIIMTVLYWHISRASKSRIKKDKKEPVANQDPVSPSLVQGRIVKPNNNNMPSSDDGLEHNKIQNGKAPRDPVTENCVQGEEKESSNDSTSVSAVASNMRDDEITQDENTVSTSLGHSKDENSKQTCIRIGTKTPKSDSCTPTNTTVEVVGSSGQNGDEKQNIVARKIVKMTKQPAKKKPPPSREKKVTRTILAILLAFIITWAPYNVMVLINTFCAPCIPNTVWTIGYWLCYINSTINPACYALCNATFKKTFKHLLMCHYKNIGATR
Procedure, shortened: (§1)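 Membranes from CHO-K1 cells expressing one human muscarinic subtype, harvested at 70-90% confluency. Incubated in 10 mM Na+/K+ PO4 pH 7.4 with 0.1 nM [3H]NMS and test compound for 120 min at 25 °C; atropine defined nonspecific binding. Filtration and scintillation counting. IC50 by logit fit, Ki by Cheng–Prusoff with KD (nM) M1 1.28, M2 0.85, M3 0.94, M4 3.10, M5 0.79. At least three tests, geometric mean.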

[2] = biological target: T2, Muscarinic acetylcholine receptor M1 (Homo sapiens, UniProt P11229); experiment: Inhibition of [3H]NMS binding to human muscarinic acetylcholine receptor M1 in transfected CHO cells.; procedure, shortened: as §1
T2 sequence (P11229 whole entry): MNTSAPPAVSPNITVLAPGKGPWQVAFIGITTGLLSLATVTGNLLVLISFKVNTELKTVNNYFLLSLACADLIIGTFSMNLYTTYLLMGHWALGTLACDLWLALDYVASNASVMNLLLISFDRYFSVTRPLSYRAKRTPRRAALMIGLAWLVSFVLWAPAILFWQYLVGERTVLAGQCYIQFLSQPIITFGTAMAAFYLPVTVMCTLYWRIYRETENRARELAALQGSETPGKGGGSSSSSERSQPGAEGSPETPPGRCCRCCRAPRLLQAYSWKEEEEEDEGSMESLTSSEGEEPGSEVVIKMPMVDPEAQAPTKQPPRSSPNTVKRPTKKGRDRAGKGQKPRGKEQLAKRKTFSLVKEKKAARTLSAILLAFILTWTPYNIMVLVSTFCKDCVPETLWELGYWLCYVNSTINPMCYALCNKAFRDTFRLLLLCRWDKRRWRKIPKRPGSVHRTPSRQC

[3] = biological target: T3, Muscarinic acetylcholine receptor M4 (Homo sapiens, UniProt P08173); experiment: Inhibition of [3H]NMS binding to human muscarinic acetylcholine receptor M4 in transfected CHO cells.; procedure, shortened: as §1
T3 sequence (P08173 whole entry): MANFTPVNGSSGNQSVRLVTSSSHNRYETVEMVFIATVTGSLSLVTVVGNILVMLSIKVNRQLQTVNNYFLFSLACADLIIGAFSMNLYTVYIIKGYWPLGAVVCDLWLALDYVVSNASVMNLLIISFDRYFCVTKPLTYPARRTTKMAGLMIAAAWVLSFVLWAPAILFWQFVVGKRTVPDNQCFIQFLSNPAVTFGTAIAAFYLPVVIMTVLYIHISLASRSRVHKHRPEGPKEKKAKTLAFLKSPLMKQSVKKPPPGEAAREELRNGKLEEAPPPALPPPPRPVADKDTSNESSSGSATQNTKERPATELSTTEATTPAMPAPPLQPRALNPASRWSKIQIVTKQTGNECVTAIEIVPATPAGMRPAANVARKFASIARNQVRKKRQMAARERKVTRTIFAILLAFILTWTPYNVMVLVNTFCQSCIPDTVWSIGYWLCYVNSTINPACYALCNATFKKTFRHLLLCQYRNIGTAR

[4] = biological target: T4, Muscarinic acetylcholine receptor M5 (Homo sapiens, UniProt P08912); experiment: Inhibition of [3H]NMS binding to human muscarinic acetylcholine receptor M5 in transfected CHO cells.; procedure, shortened: as §1
T4 sequence (P08912 whole entry): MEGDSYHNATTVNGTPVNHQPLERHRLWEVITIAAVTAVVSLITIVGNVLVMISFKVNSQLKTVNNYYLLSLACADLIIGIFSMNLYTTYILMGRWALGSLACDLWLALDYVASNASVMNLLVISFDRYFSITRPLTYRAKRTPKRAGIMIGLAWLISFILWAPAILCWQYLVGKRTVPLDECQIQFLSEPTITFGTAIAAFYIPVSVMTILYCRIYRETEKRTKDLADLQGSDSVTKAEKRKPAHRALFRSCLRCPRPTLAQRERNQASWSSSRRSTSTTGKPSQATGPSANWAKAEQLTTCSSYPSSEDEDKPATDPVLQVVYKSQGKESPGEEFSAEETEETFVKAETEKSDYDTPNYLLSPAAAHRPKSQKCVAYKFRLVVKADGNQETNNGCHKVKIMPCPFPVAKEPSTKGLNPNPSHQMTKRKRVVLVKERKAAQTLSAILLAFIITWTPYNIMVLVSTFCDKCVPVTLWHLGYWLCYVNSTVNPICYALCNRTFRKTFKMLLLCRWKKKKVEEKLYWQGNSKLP

[5] = biological target: Muscarinic acetylcholine receptor M3 (Homo sapiens, UniProt P20309); experiment: Inhibition of [3H]NMS binding to human muscarinic acetylcholine receptor M3 in transfected CHO cells.; procedure, shortened: as §1
Chain of Muscarinic acetylcholine receptor M3 (P20309 whole entry): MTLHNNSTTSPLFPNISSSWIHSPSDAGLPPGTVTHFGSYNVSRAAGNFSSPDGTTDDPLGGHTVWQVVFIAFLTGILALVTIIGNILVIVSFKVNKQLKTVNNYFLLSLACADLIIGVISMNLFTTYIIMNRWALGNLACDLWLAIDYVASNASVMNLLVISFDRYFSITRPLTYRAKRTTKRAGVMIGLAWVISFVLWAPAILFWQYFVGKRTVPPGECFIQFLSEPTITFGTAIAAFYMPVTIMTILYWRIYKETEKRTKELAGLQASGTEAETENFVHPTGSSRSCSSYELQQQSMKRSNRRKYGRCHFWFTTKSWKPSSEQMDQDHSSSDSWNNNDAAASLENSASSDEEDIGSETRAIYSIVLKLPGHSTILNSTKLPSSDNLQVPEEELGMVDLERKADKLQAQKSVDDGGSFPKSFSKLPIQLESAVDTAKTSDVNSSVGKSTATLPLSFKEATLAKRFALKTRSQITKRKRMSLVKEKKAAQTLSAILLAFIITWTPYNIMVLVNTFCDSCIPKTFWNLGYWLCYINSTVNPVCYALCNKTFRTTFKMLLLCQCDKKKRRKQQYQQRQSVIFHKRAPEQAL

| SMILES | Ki [1] [nM] | Ki [2] [nM] | Ki [3] [nM] | Ki [4] [nM] | Ki [5] [nM] |
| --- | --- | --- | --- | --- | --- |
| CCCCc1[nH]c2ccc3c(c2c1C(=O)OCC)CN1CCc2cc(OC)ccc2C1O3 (stereo not given) | 339 | 13200 | 1 | 11200 | 151 |
| CCCCCc1[nH]c2ccc3c(c2c1C(=O)OCC)CN1CCc2cc(OC)ccc2C1O3 (stereo not given) | 7240 | 20400 | 11 | 5370 | 457 |
| CCOC(=O)c1c(C)n(C)c2ccc3c(c12)CN1CCc2cc(OC)ccc2C1O3 (stereo not given) | 513 | 2000 | 15.1 | 3720 | 912 |
| CCOC(=O)c1c(CC)n(Cc2ccccc2)c2ccc3c(c12)CN1CCc2cc(OC)ccc2C1O3 (stereo not given) | 372 | 363 | 97.7 | 479 | 50.1 |
| CCOC(=O)c1c(C)[nH]c2ccc3c(c12)CN1CCc2cc(O)ccc2C1O3 (stereo not given) | > 26900 | > 21900 | > 12300 | > 28200 | 25700 |
| CCCc1c(C(=O)OCC)c2c3c(ccc2n1C)OC1c2ccc(SC)cc2CCN1C3 (stereo not given) | 3800 | 3310 | 2 | 1700 | 229 |
| CCOC(=O)c1c(C)[nH]c2ccc3c(c12)CN1CCc2cccc(Cl)c2C1O3 (stereo not given) | 2450 | > 4370 | 1950 | 4790 | 5130 |
| CCOC(=O)c1c(C)[nH]c2ccc3c(c12)CN1CCc2cc(SC)ccc2C1O3 (stereo not given) | 2190 | 1780 | 7.08 | 1950 | 229 |
| CCCc1[nH]c2ccc3c(c2c1C(=O)OCC)CN1CCc2cc(SC)ccc2C1O3 (stereo not given) | 1450 | 871 | 1 | 2400 | 100 |
| CCOC(=O)c1c(CC)[nH]c2ccc3c(c12)CN1CCc2cc(OC)ccc2C1O3 (stereo not given) | 1350 | 2190 | 3.98 | 3090 | 91.2 |
| CCCCc1[nH]c2ccc3c(c2c1C(=O)OCC)CN1CCc2cc(SC)ccc2C1O3 (stereo not given) | 2190 | 871 | 3.02 | 1480 | 339 |
| CCCCCCc1[nH]c2ccc3c(c2c1C(=O)OCC)CN1CCc2cc(OC)ccc2C1O3 (stereo not given) | 4570 | 3090 | 14.1 | > 28200 | 282 |
| CCN(C)C(=O)c1c(C)[nH]c2ccc3c(c12)CN1CCc2cc(OC)ccc2C1O3 (stereo not given) | 4070 | 21900 | 9770 | 19500 | 15500 |
| C=CCOC(=O)c1c(C)[nH]c2ccc3c(c12)CN1CCc2cc(OC)ccc2C1O3 (stereo not given) | 1070 | 1320 | 15.1 | 2240 | 407 |
| COc1ccc2c(c1)CCN1Cc3c(ccc4[nH]c(C)c(Cc5ccccc5)c34)OC21 (stereo not given) | 5370 | 2510 | 1350 | 1120 | 2040 |
| COc1ccc2c(c1)CCN1Cc3c(ccc4[nH]c(C)c(-c5nc(C)no5)c34)OC21 (stereo not given) | 2190 | 7590 | 61.7 | 6170 | 3090 |
| C=CCOC(=O)c1c(C)n(Cc2ccc(OC)cc2)c2ccc3c(c12)CN1CCc2cc(OC)ccc2C1O3 (stereo not given) | 240 | 200 | 72.4 | 501 | 676 |
| COc1ccc2c(c1)CCN1Cc3c(ccc4[nH]c(C)c(C(=O)OCc5ccccc5)c34)OC21 (stereo not given) | 1350 | 1170 | 72.4 | 1120 | 1380 |
| CCOC(=O)c1c(C)[nH]c2ccc3c(c12)CN1CCc2cc(OC)ccc2C1O3 (stereo not given) | 537 | 1320 | 7.08 | 3390 | 257 |
| COC(=O)c1c(C)n(C)c2ccc3c(c12)CN1CCc2cc(OC)ccc2C1O3 (stereo not given) | 417 | 1170 | 191 | 3630 | 398 |
| CCOC(=O)c1c(CC)n(C)c2ccc3c(c12)CN1CCc2cc(OC)ccc2C1O3 (stereo not given) | 708 | 1510 | 3.02 | 3090 | 219 |
| CCOC(=O)c1c(C)[nH]c2ccc3c(c12)CN1CCc2cc(Cl)ccc2C1O3 (stereo not given) | 3240 | 5130 | 363 | 5370 | 2750 |
| CCOC(=O)c1c(C)n(CC)c2ccc3c(c12)CN1CCc2cc(OC)ccc2C1O3 (stereo not given) | 219 | 1320 | 110 | 2510 | 263 |
| CCCc1c(C(=O)OCC)c2c3c(ccc2n1C)OC1c2ccc(OC)cc2CCN1C3 (stereo not given) | 513 | 1320 | 2 | 3390 | 70.8 |
| CCCCOC(=O)c1c(C)[nH]c2ccc3c(c12)CN1CCc2cc(OC)ccc2C1O3 (stereo not given) | 2340 | 1320 | 67.6 | 2510 | 1020 |
| CCCc1[nH]c2ccc3c(c2c1C(=O)OCC)CN1CCc2cc(OC)ccc2C1O3 (stereo not given) | 1070 | 2040 | 2 | 2240 | 70.8 |
